Measurements: ChEMBL document CHEMBL1131326, “Design, synthesis, and antiviral evaluations of 1-(substituted benzyl)-2-substituted-5,6-dichlorobenzimidazoles as nonnucleoside analogues of 2,5,6-trichloro-1-(beta-D-ribofuranosyl)benzimidazole” (J Med Chem, 1998)

Test system: Human betaherpesvirus 5
Assay: Antiviral activity against human cytomegalovirus (HCMV) by plaque reduction assay
Format: functional, organism-based
Conditions: not given
Procedure, shortened: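 HFF monolayers infected with about 100 pfu/cm² of HCMV Towne (isolate Po); after adsorption, compound in growth medium added to duplicate wells at four to eight concentrations.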

SMILES | IC50 [µM]
Cc1ccc(Cn2c(N)nc3cc(Cl)c(Cl)cc32)cc1 | 30
O=[N+]([O-])c1ccc(Cn2c(Br)nc3cc(Cl)c(Cl)cc32)cc1 | > 100
Clc1cc2nc(Cl)n(Cc3ccccc3Cl)c2cc1Cl | 30
Nc1nc2cc(Cl)c(Cl)cc2n1Cc1ccc(Cl)cc1 | > 100
Nc1nc2cc(Cl)c(Cl)cc2n1Cc1cccc([N+](=O)[O-])c1 | > 100
Clc1ccc(Cn2c(Cl)nc3cc(Cl)c(Cl)cc32)cc1 | > 100
Clc1ccc(Cn2c(Cl)nc3cc(Cl)c(Cl)cc32)cc1Cl | > 100
Clc1cc2nc(Br)n(Cc3ccccc3Cl)c2cc1Cl | > 10
Fc1ccc(Cn2c(Cl)nc3cc(Cl)c(Cl)cc32)cc1 | > 100
Nc1nc2cc(Cl)c(Cl)cc2n1Cc1cccc(Cl)c1 | > 100
FC(F)(F)c1cccc(Cn2c(Cl)nc3cc(Cl)c(Cl)cc32)c1 | > 100

Test system: KB
Assay: Inhibition of KB cell growth determined by quadruplicate assays
Format: functional, cell-based
Conditions: Homo sapiens
Procedure, shortened: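 KB cells seeded at 3000-5000/well, overnight at 37 °C, then compound in quadruplicate at six to eight concentrations for 48 h (about two doublings) in CO₂. Cells fixed in 95% ethanol, stained with 0.1% crystal violet, dye eluted with acidified ethanol and read at 570 nm; IC50 by regression vs log concentration.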

SMILES | IC50 [µM]
Cc1ccc(Cn2c(N)nc3cc(Cl)c(Cl)cc32)cc1 | 50
O=[N+]([O-])c1ccc(Cn2c(Br)nc3cc(Cl)c(Cl)cc32)cc1 | 40
Clc1cc2nc(Cl)n(Cc3ccccc3Cl)c2cc1Cl | 156
Nc1nc2cc(Cl)c(Cl)cc2n1Cc1ccc(Cl)cc1 | 45
Nc1nc2cc(Cl)c(Cl)cc2n1Cc1cccc([N+](=O)[O-])c1 | 65
Clc1ccc(Cn2c(Cl)nc3cc(Cl)c(Cl)cc32)cc1 | > 100
Clc1ccc(Cn2c(Cl)nc3cc(Cl)c(Cl)cc32)cc1Cl | > 100
Clc1cc2nc(Br)n(Cc3ccccc3Cl)c2cc1Cl | 78
Fc1ccc(Cn2c(Cl)nc3cc(Cl)c(Cl)cc32)cc1 | > 100
Nc1nc2cc(Cl)c(Cl)cc2n1Cc1cccc(Cl)c1 | 65
FC(F)(F)c1cccc(Cn2c(Cl)nc3cc(Cl)c(Cl)cc32)c1 | > 100

Test system: not listed separately
Assay: Compound was tested for antiviral activity against HIV resistant to TIBO A-17
Format: functional, Human immunodeficiency virus 1
Conditions: not given
Procedure, shortened: (§1)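 Syncytial plaque assay in duplicate sets on CEM-SS cells made adherent with poly-L-lysine. Virus was the A17 HIV-1 variant, resistant to nonnucleoside RT inhibitors including TIBO, or HIV-2, both from the AIDS Research and Reference Program. Infection was in the presence or absence of compound; syncytial plaques were counted at 30-fold magnification 7 days postinfection. IC50 came from linear regression of percent inhibition against log concentration.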

SMILES | IC50 [µM]
O=[N+]([O-])c1ccc(Cn2c(Br)nc3cc(Cl)c(Cl)cc32)cc1 | 11

Test system: Human immunodeficiency virus 1
Assay: Activity against HIV-1 by syncytial plaque assay performed in duplicate using CEM-SS cells
Format: functional, organism-based
Conditions: Human immunodeficiency virus 1, CEM-SS
Procedure, shortened: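 Syncytial plaque assay: poly-L-lysine-adherent CEM-SS cells infected with HIV-1 strain IIIB with or without compound at selected concentrations; syncytial plaques counted at 30-fold magnification 7 days postinfection; duplicate. IC50 from linear regression of percent inhibition against log concentration.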

SMILES | IC50 [µM]
Cc1ccc(Cn2c(N)nc3cc(Cl)c(Cl)cc32)cc1 | 20
O=[N+]([O-])c1ccc(Cn2c(Br)nc3cc(Cl)c(Cl)cc32)cc1 | 14
Clc1cc2nc(Cl)n(Cc3ccccc3Cl)c2cc1Cl | 15
Nc1nc2cc(Cl)c(Cl)cc2n1Cc1ccc(Cl)cc1 | 10
Nc1nc2cc(Cl)c(Cl)cc2n1Cc1cccc([N+](=O)[O-])c1 | 21
Clc1ccc(Cn2c(Cl)nc3cc(Cl)c(Cl)cc32)cc1Cl | > 100
Clc1cc2nc(Br)n(Cc3ccccc3Cl)c2cc1Cl | 15
Fc1ccc(Cn2c(Cl)nc3cc(Cl)c(Cl)cc32)cc1 | 37
Nc1nc2cc(Cl)c(Cl)cc2n1Cc1cccc(Cl)c1 | > 30
FC(F)(F)c1cccc(Cn2c(Cl)nc3cc(Cl)c(Cl)cc32)c1 | > 100

Test system: HFF
Assay: Visual cytotoxicity scored on HFF cells at a time of HCMV plaque enumeration
Format: functional, cell-based
Conditions: Homo sapiens
Procedure, shortened: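 Cytotoxicity in stationary HFF cells scored by microscopic inspection of cells not affected by virus, at time of HCMV plaque enumeration, in the plaque-assay plates.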

SMILES | IC50 [µM]
Cc1ccc(Cn2c(N)nc3cc(Cl)c(Cl)cc32)cc1 | 32
O=[N+]([O-])c1ccc(Cn2c(Br)nc3cc(Cl)c(Cl)cc32)cc1 | > 100
Clc1cc2nc(Cl)n(Cc3ccccc3Cl)c2cc1Cl | > 100
Nc1nc2cc(Cl)c(Cl)cc2n1Cc1ccc(Cl)cc1 | > 100
Nc1nc2cc(Cl)c(Cl)cc2n1Cc1cccc([N+](=O)[O-])c1 | > 100
Clc1ccc(Cn2c(Cl)nc3cc(Cl)c(Cl)cc32)cc1 | > 100
Clc1ccc(Cn2c(Cl)nc3cc(Cl)c(Cl)cc32)cc1Cl | > 100
Clc1cc2nc(Br)n(Cc3ccccc3Cl)c2cc1Cl | > 10
Fc1ccc(Cn2c(Cl)nc3cc(Cl)c(Cl)cc32)cc1 | > 100
Nc1nc2cc(Cl)c(Cl)cc2n1Cc1cccc(Cl)c1 | > 100
FC(F)(F)c1cccc(Cn2c(Cl)nc3cc(Cl)c(Cl)cc32)c1 | > 100

Test system: Human immunodeficiency virus 1
Assay: (§2) Compound was tested for antiviral activity against HIV-1 resistant to TIBO A-17
Format: functional, organism-based
Conditions: not given
Procedure, shortened: as §1

SMILES | IC50 [µM]
Fc1ccc(Cn2c(Cl)nc3cc(Cl)c(Cl)cc32)cc1 | 19

Test system: Human immunodeficiency virus 2
Assay: Compound was tested for antiviral activity against HIV-2
Conditions: not given

SMILES | IC50 [µM]
Fc1ccc(Cn2c(Cl)nc3cc(Cl)c(Cl)cc32)cc1 | > 30

Test system: Human immunodeficiency virus 2
Assay: Compound was tested for antiviral activity against HIV-2
Format: functional, organism-based
Conditions: not given

SMILES | IC50 [µM]
O=[N+]([O-])c1ccc(Cn2c(Br)nc3cc(Cl)c(Cl)cc32)cc1 | 66
Clc1cc2nc(Cl)n(Cc3ccccc3Cl)c2cc1Cl | > 30
Clc1ccc(Cn2c(Cl)nc3cc(Cl)c(Cl)cc32)cc1 | > 30

Test system: not listed separately
Assay: Compound was tested for antiviral activity against matched pairs of HIV-1 resistant to AZT
Format: functional, Human immunodeficiency virus 1
Conditions: not given
Procedure, shortened: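 Matched clinical pairs of AZT-sensitive and AZT-resistant HIV-1 (C-691/G762 or H-112/G910, depending on compound series) were tested by syncytial plaque assay in duplicate sets on poly-L-lysine-adherent CEM-SS cells. Syncytial plaques were counted at 30-fold magnification 7 days postinfection. IC50 came from regression of percent inhibition versus log concentration, averaged over duplicate experiments.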

SMILES | IC50 [µM]
O=[N+]([O-])c1ccc(Cn2c(Br)nc3cc(Cl)c(Cl)cc32)cc1 | 6.9
Clc1ccc(Cn2c(Cl)nc3cc(Cl)c(Cl)cc32)cc1 | 255

Test system: Human alphaherpesvirus 1
Assay: Antiviral activity against herpes simplex virus type-1 (HSV-1)
Format: functional, organism-based
Conditions: not given
Procedure, shortened: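 BSC-1 cells (10 000/well, MEM(E) + 10% calf serum) incubated overnight, then given drug in quadruplicate plus HSV-1 KOS at 100 pfu/well; 3 days at 37 °C. ELISA with HRP-conjugated rabbit anti-HSV-1 antibody, TMB substrate, stopped with H₂SO₄, absorbance at 450 and 570 nm; IC50 by regression of % absorbance reduction vs log concentration.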

SMILES | IC50 [µM]
Cc1ccc(Cn2c(N)nc3cc(Cl)c(Cl)cc32)cc1 | 80
Clc1cc2nc(Cl)n(Cc3ccccc3Cl)c2cc1Cl | > 100
Nc1nc2cc(Cl)c(Cl)cc2n1Cc1ccc(Cl)cc1 | > 100
Nc1nc2cc(Cl)c(Cl)cc2n1Cc1cccc([N+](=O)[O-])c1 | > 100
Clc1ccc(Cn2c(Cl)nc3cc(Cl)c(Cl)cc32)cc1 | > 100
Clc1ccc(Cn2c(Cl)nc3cc(Cl)c(Cl)cc32)cc1Cl | > 100
Clc1cc2nc(Br)n(Cc3ccccc3Cl)c2cc1Cl | > 100
Fc1ccc(Cn2c(Cl)nc3cc(Cl)c(Cl)cc32)cc1 | > 100
Nc1nc2cc(Cl)c(Cl)cc2n1Cc1cccc(Cl)c1 | 70
FC(F)(F)c1cccc(Cn2c(Cl)nc3cc(Cl)c(Cl)cc32)c1 | > 100

Test system: CEM-SS
Assay: Compound was tested for activity against HIV-1 by syncytial plaque assay performed in duplicate using CEM-SS cells
Format: functional, cell-based
Conditions: Homo sapiens
Procedure, shortened: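 CEM-SS cells made adherent with poly-L-lysine, infected with HIV-1 strain IIIB with or without selected compound concentrations; duplicate sets. Syncytial plaques counted at 30-fold magnification 7 days post-infection. Percent inhibition regressed linearly against log concentration to give IC50; zidovudine positive control in all assays. Values averaged over duplicate or triplicate experiments.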

SMILES | IC50 [µM]
Clc1ccc(Cn2c(Cl)nc3cc(Cl)c(Cl)cc32)cc1 | 9.1

Test system: not listed separately
Assay: Compound was tested for antiviral activity against matched pairs of HIV-1 sensitive to AZT
Format: functional, Human immunodeficiency virus 1
Conditions: not given

SMILES | IC50 [µM]
O=[N+]([O-])c1ccc(Cn2c(Br)nc3cc(Cl)c(Cl)cc32)cc1 | 11
Clc1ccc(Cn2c(Cl)nc3cc(Cl)c(Cl)cc32)cc1 | 30

Test system: not listed separately
Assay: as §2
Format: functional, Human immunodeficiency virus 1
Conditions: not given
Procedure, shortened: as §1

SMILES | IC50 [µM]
Clc1cc2nc(Cl)n(Cc3ccccc3Cl)c2cc1Cl | 13
Clc1ccc(Cn2c(Cl)nc3cc(Cl)c(Cl)cc32)cc1 | 19

Test system: CEM-SS
Assay: Cytotoxicity against CEM-SS cells in terms of incorporation of [3H]dThd
Format: functional, cell-based
Conditions: Homo sapiens
Procedure, shortened: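 DNA synthesis in CEM-SS cells measured as uptake of [³H]dThd into total acid-precipitable material; results averaged from duplicate experiments.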

SMILES | IC50 [µM]
Cc1ccc(Cn2c(N)nc3cc(Cl)c(Cl)cc32)cc1 | 40
O=[N+]([O-])c1ccc(Cn2c(Br)nc3cc(Cl)c(Cl)cc32)cc1 | > 100
Clc1cc2nc(Cl)n(Cc3ccccc3Cl)c2cc1Cl | 70
Nc1nc2cc(Cl)c(Cl)cc2n1Cc1ccc(Cl)cc1 | 32
Nc1nc2cc(Cl)c(Cl)cc2n1Cc1cccc([N+](=O)[O-])c1 | 47
Clc1ccc(Cn2c(Cl)nc3cc(Cl)c(Cl)cc32)cc1 | > 100
Clc1ccc(Cn2c(Cl)nc3cc(Cl)c(Cl)cc32)cc1Cl | > 100
Clc1cc2nc(Br)n(Cc3ccccc3Cl)c2cc1Cl | 74
Fc1ccc(Cn2c(Cl)nc3cc(Cl)c(Cl)cc32)cc1 | > 100
Nc1nc2cc(Cl)c(Cl)cc2n1Cc1cccc(Cl)c1 | 37
FC(F)(F)c1cccc(Cn2c(Cl)nc3cc(Cl)c(Cl)cc32)c1 | > 100
